ChEMBL document CHEMBL1145123, “Trisubstituted acridine derivatives as potent and selective telomerase inhibitors” (J Med Chem, 2003)

Columns and labels:
[1] = Cytotoxicity against ovarian carcinoma A2780 cell lines; format: functional, cell-based; conditions: Homo sapiens
Procedure, shortened: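 SRB assay. Cells were seeded at 3000–6000 per well and attached overnight. Salts dissolved in water at 500 μM were added in quadruplicate at 0.05, 0.25, 1, 5 and 25 μM final for 96 h. Cells were then fixed with cold 10% TCA and stained with 0.4% SRB. A540 was expressed as % of untreated control, and IC50 was derived.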

[2] = target: Telomerase reverse transcriptase (Homo sapiens, UniProt O14746); assay: Inhibitory activity against human telomerase
Telomerase reverse transcriptase, sequence (O14746 whole entry): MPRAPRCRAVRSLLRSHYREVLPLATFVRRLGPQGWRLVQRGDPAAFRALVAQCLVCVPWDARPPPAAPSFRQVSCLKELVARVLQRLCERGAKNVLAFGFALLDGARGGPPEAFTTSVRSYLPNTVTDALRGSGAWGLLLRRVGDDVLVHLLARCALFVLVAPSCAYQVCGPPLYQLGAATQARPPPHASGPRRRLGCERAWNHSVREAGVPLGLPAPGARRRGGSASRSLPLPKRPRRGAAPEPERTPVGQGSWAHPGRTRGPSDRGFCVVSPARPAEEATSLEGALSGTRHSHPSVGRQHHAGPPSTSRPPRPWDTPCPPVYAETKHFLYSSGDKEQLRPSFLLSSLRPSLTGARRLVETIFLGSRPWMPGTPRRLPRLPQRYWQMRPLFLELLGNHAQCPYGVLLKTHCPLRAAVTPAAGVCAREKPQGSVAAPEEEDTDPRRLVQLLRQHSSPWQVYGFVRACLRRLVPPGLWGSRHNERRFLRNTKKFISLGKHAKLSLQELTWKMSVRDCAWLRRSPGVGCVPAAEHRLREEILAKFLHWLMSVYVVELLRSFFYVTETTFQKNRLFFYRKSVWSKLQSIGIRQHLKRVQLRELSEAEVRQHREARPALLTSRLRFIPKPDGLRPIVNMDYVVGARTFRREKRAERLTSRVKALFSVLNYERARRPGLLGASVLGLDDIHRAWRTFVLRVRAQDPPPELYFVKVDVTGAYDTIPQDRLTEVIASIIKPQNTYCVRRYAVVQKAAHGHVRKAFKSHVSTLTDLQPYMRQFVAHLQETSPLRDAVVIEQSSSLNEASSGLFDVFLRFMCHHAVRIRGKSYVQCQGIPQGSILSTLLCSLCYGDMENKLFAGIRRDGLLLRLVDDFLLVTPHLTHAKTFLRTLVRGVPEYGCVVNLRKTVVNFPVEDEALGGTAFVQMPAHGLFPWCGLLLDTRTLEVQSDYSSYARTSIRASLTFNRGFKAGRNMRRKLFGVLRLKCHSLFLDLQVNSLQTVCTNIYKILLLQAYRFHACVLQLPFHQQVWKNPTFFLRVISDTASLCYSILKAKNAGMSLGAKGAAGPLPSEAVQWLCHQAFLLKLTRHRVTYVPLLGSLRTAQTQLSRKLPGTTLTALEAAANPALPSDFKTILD
Procedure, shortened: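 Modified TRAP assay with extract protein (0.04 μg) from exponentially growing A2780 cells. The enzyme was heat-inactivated at 80 °C, then CX primer was added and 31 PCR cycles were run. Products were quantified by gel phosphorimaging or filter scintillation counting. Agents were first screened against Taq polymerase at 1–50 μM.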

[3] = […]; format: functional, cell-based; conditions: Homo sapiens, A-431
Homo sapiens [4] = species: Homo sapiens; assay: (§1) Affinity constant for binding to duplex DNA; format: functional, organism-based
Homo sapiens [5] = species: Homo sapiens; assay: Affinity constant for binding to human 22-mer quadruplex; format: functional
Nucleic Acid = assay: as §1; format: functional, Homo sapiens

Row | SMILES | IC50 [1] | EC50 [2] | IC50 [3] | Ka (Homo sapiens [4]) | Ka (Homo sapiens [5]) | Ka (Nucleic Acid)
1 | Nc1ccccc1Nc1c2ccc(NC(=O)CCN3CCCC3)cc2nc2cc(NC(=O)CCN3CCCC3)ccc12 | 11 µM | 0.02 µM | 7.1 µM | – | – | –
2 | CN(C)CCNc1c2cc(NC(=O)CCN3CCCC3)ccc2nc2ccc(NC(=O)CCN3CCCC3)cc12 | 11 µM | 0.57 µM | > 25 µM | – | – | –
3 | CN(C)c1ccc(Nc2c3ccc(NC(=O)CCN4CCCC4)cc3nc3ccc(NC(=O)CCN4CCCC4)cc23)cc1 | 7.9 µM | 0.17 µM | 10 µM | – | – | –
4 | O=C(CCN1CCCC1)Nc1ccc2c(NC3CCCCC3)c3cc(NC(=O)CCN4CCCC4)ccc3nc2c1 | 10 µM | 0.21 µM | 14 µM | – | – | –
5 | CN(C)c1ccc(Nc2c3ccc(NC(=O)CCN4CCCC4)cc3nc3cc(NC(=O)CCN4CCCC4)ccc23)cc1 | 10 µM | 0.115 µM | 15.8 µM | 400000 M⁻¹ | 16000000 M⁻¹ | –
6 | CN(C)CCNc1c2ccc(NC(=O)CCN3CCCC3)cc2nc2ccc(NC(=O)CCN3CCCC3)cc12 | > 25 µM | 0.27 µM | > 25 µM | – | – | –
7 | CSc1cccc(Nc2c3ccc(NC(=O)CCN4CCCC4)cc3nc3cc(NC(=O)CCN4CCCC4)ccc23)c1 | 2.8 µM | 0.1 µM | 1.3 µM | – | – | –
8 | O=C(CCN1CCCC1)Nc1ccc2cc3ccc(NC(=O)CCN4CCCC4)cc3nc2c1 | 2.6 µM | 5.2 µM | – | – | 1300000 M⁻¹ | 1100000 M⁻¹
9 | Nc1ccc(Nc2c3cc(NC(=O)CCN4CCCC4)ccc3nc3ccc(NC(=O)CCN4CCCC4)cc23)cc1 | > 25 µM | 0.2 µM | > 25 µM | – | – | –
10 | Nc1ccc(Nc2c3ccc(NC(=O)CCN4CCCC4)cc3nc3cc(NC(=O)CCN4CCCC4)ccc23)cc1 | 25 µM | 0.074 µM | 25 µM | – | 16000000 M⁻¹ | 500000 M⁻¹
11 | COc1ccc(Nc2c3cc(NC(=O)CCN4CCCC4)ccc3nc3ccc(NC(=O)CCN4CCCC4)cc23)cc1 | 10 µM | 0.46 µM | 12.6 µM | – | – | –
12 | O=C(CCN1CCCC1)Nc1ccc2c(Nc3ccccc3)c3cc(NC(=O)CCN4CCCC4)ccc3nc2c1 | 5.6 µM | 1.33 µM | 14 µM | – | – | –
13 | O=C(CCN1CCCC1)Nc1ccc2c(NC3CCCCC3)c3ccc(NC(=O)CCN4CCCC4)cc3nc2c1 | 12.5 µM | 0.09 µM | 2.5 µM | – | – | –
14 | COCCNc1c2ccc(NC(=O)CCN3CCCC3)cc2nc2cc(NC(=O)CCN3CCCC3)ccc12 | 10 µM | 0.14 µM | 10 µM | – | – | –
15 | CC(=O)Nc1cccc(Nc2c3ccc(NC(=O)CCN4CCCC4)cc3nc3cc(NC(=O)CCN4CCCC4)ccc23)c1 | > 25 µM | 0.1 µM | > 25 µM | – | – | –
16 | O=C(CCN1CCCC1)Nc1ccc2nc3ccc(NC(=O)CCN4CCCC4)cc3c(Nc3ccccc3O)c2c1 | 10 µM | 1.03 µM | > 25 µM | – | – | –
17 | CN(C)CCCNc1c2ccc(NC(=O)CCN3CCCC3)cc2nc2cc(NC(=O)CCN3CCCC3)ccc12 | > 25 µM | 0.06 µM | > 25 µM | – | – | –
18 | CN1CCCC1CCNc1c2ccc(NC(=O)CCN3CCCC3)cc2nc2cc(NC(=O)CCN3CCCC3)ccc12 (stereo unspecified) | > 25 µM | 0.018 µM | 25 µM | – | – | –
19 | Nc1cccc(Nc2c3ccc(NC(=O)CCN4CCCC4)cc3nc3cc(NC(=O)CCN4CCCC4)ccc23)c1 | 12.6 µM | 0.06 µM | 12.6 µM | – | – | –

Row | SMILES | IC50 [1] | EC50 [2] | IC50 [3] | Ka (Homo sapiens [4]) | Ka (Homo sapiens [5]) | Ka (Nucleic Acid)
20 | CC(=O)c1ccc(Nc2c3ccc(NC(=O)CCN4CCCC4)cc3nc3cc(NC(=O)CCN4CCCC4)ccc23)cc1 | 3.2 µM | 0.04 µM | 2.2 µM | – | – | –
21 | Nc1ccccc1Nc1c2ccc(NC(=O)CCN3CCCC3)cc2nc2ccc(NC(=O)CCN3CCCC3)cc12 | 15.8 µM | 0.11 µM | > 25 µM | – | – | –
22 | Nc1cccc(Nc2c3cc(NC(=O)CCN4CCCC4)ccc3nc3ccc(NC(=O)CCN4CCCC4)cc23)c1 | 6.3 µM | 1.09 µM | > 25 µM | – | – | –
23 | Nc1cccc(Nc2c3ccc(NC(=O)CCN4CCCC4)cc3nc3ccc(NC(=O)CCN4CCCC4)cc23)c1 | 15.8 µM | 0.21 µM | > 25 µM | – | – | –
24 | Nc1ccccc1Nc1c2cc(NC(=O)CCN3CCCC3)ccc2nc2ccc(NC(=O)CCN3CCCC3)cc12 | 17.8 µM | 0.17 µM | > 25 µM | – | – | –
25 | CN(C)CCCNc1c2ccc(NC(=O)CCN3CCCC3)cc2nc2ccc(NC(=O)CCN3CCCC3)cc12 | > 25 µM | 0.08 µM | > 25 µM | – | – | –
26 | CSc1ccccc1Nc1c2ccc(NC(=O)CCN3CCCC3)cc2nc2cc(NC(=O)CCN3CCCC3)ccc12 | 0.1 µM | 0.15 µM | 2.5 µM | – | – | –
27 | O=C(CCN1CCCC1)Nc1ccc2c(NCCN3CCCCC3)c3ccc(NC(=O)CCN4CCCC4)cc3nc2c1 | 12.6 µM | 0.05 µM | 11.2 µM | – | – | –
28 | COc1cccc(Nc2c3cc(NC(=O)CCN4CCCC4)ccc3nc3ccc(NC(=O)CCN4CCCC4)cc23)c1 | 2.5 µM | 2.73 µM | 10 µM | – | – | –
29 | CN(C)CCNc1c2ccc(NC(=O)CCN3CCCC3)cc2nc2cc(NC(=O)CCN3CCCC3)ccc12 | > 25 µM | 0.018 µM | > 25 µM | – | 57000000 M⁻¹ | 4900000 M⁻¹
30 | O=C(CCN1CCCC1)Nc1ccc2nc3ccc(NC(=O)CCN4CCCC4)cc3c(Nc3ccccc3)c2c1 | 2.6 µM | 1.29 µM | 12.5 µM | – | – | –
31 | CN(C)c1cccc(Nc2c3ccc(NC(=O)CCN4CCCC4)cc3nc3cc(NC(=O)CCN4CCCC4)ccc23)c1 | 7.9 µM | 0.1 µM | 2 µM | – | – | –
32 | O=C(CCN1CCCC1)Nc1ccc2c(NC3CC3)c3ccc(NC(=O)CCN4CCCC4)cc3nc2c1 | 19 µM | 0.05 µM | > 25 µM | – | – | –
33 | O=C(CCN1CCCC1)Nc1ccc2c(NC3CCCCCC3)c3ccc(NC(=O)CCN4CCCC4)cc3nc2c1 | 3.2 µM | 0.21 µM | 3.2 µM | – | – | –
34 | O=C(CCN1CCCC1)Nc1ccc2c(NCc3cccnc3)c3ccc(NC(=O)CCN4CCCC4)cc3nc2c1 | > 25 µM | 0.066 µM | > 25 µM | – | – | –
35 | Nc1ccc(Nc2c3ccc(NC(=O)CCN4CCCC4)cc3nc3ccc(NC(=O)CCN4CCCC4)cc23)cc1 | > 25 µM | 0.08 µM | > 25 µM | – | – | –
36 | CN(C)c1ccc(Nc2c3cc(NC(=O)CCN4CCCC4)ccc3nc3ccc(NC(=O)CCN4CCCC4)cc23)cc1 | 19 µM | 0.5 µM | > 25 µM | – | – | –
37 | CN(C)c1cccc(Nc2c3cc(NC(=O)CCN4CCCC4)ccc3nc3ccc(NC(=O)CCN4CCCC4)cc23)c1 | 3.2 µM | 0.6 µM | 12.6 µM | – | – | –
38 | O=C(CCN1CCCC1)Nc1ccc2c(Nc3ccc(F)cc3)c3ccc(NC(=O)CCN4CCCC4)cc3nc2c1 | 3.2 µM | 0.07 µM | 0.5 µM | – | – | –
